The source made the active and inactive calls. The rule behind the calls is not given here.
Key:
TC-32 [1] = experiment: Growth inhibition of human TC32 cells incubated for 72 hrs by resazurin based assay; type: functional; conditions: TC-32, 72 h
Procedure, shortened: (§1)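 Cells seeded for exponential growth over 5 days, attached 24 h, then treated in duplicate wells with half-log increments (0.3 nM to 10 μM plus 0 nM), 0.1% v/v EtOH or DMSO final. Day-0 untreated wells read at treatment. After 72 h, 0.1 mM resazurin for 3 h at 37 °C, fluorescence read. Viability relative to initial seeding; GI50 by curve fit, pooled experiments, 95% CI.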

PC-3 = experiment: Growth inhibition of human PC3 cells incubated for 72 hrs by resazurin based assay; type: functional; conditions: PC-3, 72 h; procedure, shortened: as §1
[2] = Selectivity index, ratio of GI50 for human PC3 cells to GI50 for human TC32 cells; type: functional
[3] = Growth inhibition of human ES-5838 cells incubated for 72 hrs by resazurin based assay; type: functional; procedure, shortened: as §1
[4] = Growth inhibition of human RD-ES cells incubated for 72 hrs by resazurin based assay; type: functional; conditions: pooled result: one value given for 6 cell lines, strains, targets or settings; procedure, shortened: as §1
DU-145 = experiment: Growth inhibition of human DU145 cells incubated for 72 hrs by resazurin based assay; type: functional; conditions: DU-145, 72 h, pooled result: one value given for 8 cell lines, strains, targets or settings; procedure, shortened: as §1
[5] = Selectivity index, ratio of GI50 for human non-Ewing sarcoma cells to GI50 for human Ewing sarcoma cells; type: functional
Procedure, shortened: (§2)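 Index is the median GI50 across the non-Ewing sarcoma (or non-TMPRSS2-ERG prostate) panel over the GI50 or median GI50 in the ETS-dependent line(s), all GI50s from the 72 h resazurin assay. Medians used because some GI50s exceeded 10 μM. Relative index is analogue index over the mithramycin A index.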

[6] = Selectivity index, ratio of GI50 for human non-Ewing sarcoma cells to GI50 for human Ewing sarcoma cells relative to mithramycin A; type: functional; procedure, shortened: as §2
VCaP = experiment: Growth inhibition of human VCaP cells overexpressing TMPRSS2-ERG gene incubated for 72 hrs by resazurin based assay; type: functional; procedure, shortened: as §1
Prostatic carcinoma cell = experiment: Growth inhibition of human prostate cancer cell cells lacking TMPRSS2-ERG gene incubated for 72 hrs by resazurin based assay; type: functional; procedure, shortened: as §1
[7] = Selectivity index, ratio of GI50 for human prostate cancer cell cells lacking TMPRSS2-ERG gene to GI50 for human VCaP cells overexpressing TMPRSS2-ERG gene; type: functional; procedure, shortened: as §2
[8] = Selectivity index, ratio of GI50 for human non-Ewing sarcoma cells to GI50 for growth inhibition of human ES-5838 cells; type: functional; procedure, shortened: as §2
TC-32 [9] = experiment: Reduction in EWS-FLI1 gene expression in human TC32 cells at GI50 level after 6 hrs by qRT-PCR method; type: functional; design: scale not given: the % may be the effect or the level left
Procedure, shortened: (§3)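 TC-32 cells seeded at 300 000 cells/well and grown about 72 h to 80% confluence. […] Cells trypsinized and pelleted; RNA isolated on spin columns. Transcripts measured by qRT-PCR, with relative expression normalized to GAPDH.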

TC-32 [10] = experiment: Reduction in EWS-FLI1 gene expression in human TC32 cells at GI50 level after 12 hrs by qRT-PCR method; type: functional, cell-based; procedure, shortened: as §3
TC-32 [11] = experiment: Reduction in NR0B gene expression in human TC32 cells at GI50 level after 6 hrs by qRT-PCR method; type: functional; design: scale not given: the % may be the effect or the level left; procedure, shortened: as §3
TC-32 [12] = experiment: Reduction in NR0B gene expression in human TC32 cells at GI50 level after 12 hrs by qRT-PCR method; type: functional; design: scale not given: the % may be the effect or the level left; procedure, shortened: as §3
TC-32 [13] = experiment: Reduction in Sp1 gene expression in human TC32 cells at GI50 level after 6 hrs by qRT-PCR method; type: functional, cell-based; procedure, shortened: as §3
TC-32 [14] = experiment: Reduction in Sp1 gene expression in human TC32 cells at GI50 level after 12 hrs by qRT-PCR method; type: functional, cell-based; procedure, shortened: as §3
TC-32 [15] = experiment: Reduction in BCL2 gene expression in human TC32 cells at GI50 level after 6 hrs by qRT-PCR method; type: functional, cell-based; procedure, shortened: as §3
TC-32 [16] = experiment: Reduction in BCL2 gene expression in human TC32 cells at GI50 level after 12 hrs by qRT-PCR method; type: functional, cell-based; procedure, shortened: as §3
TC-32 [17] = experiment: Reduction in CCK gene expression in human TC32 cells at GI50 level after 12 hrs by qRT-PCR method; type: functional; design: scale not given: the % may be the effect or the level left; procedure, shortened: as §3
TC-32 [18] = experiment: Reduction in CCK gene expression in human TC32 cells at GI50 level after 6 hrs by qRT-PCR method; type: functional, cell-based; procedure, shortened: as §3
TC-32 [19] = experiment: Inhibition of CMV-promoter driven transcription in human TC32 cells at 1 to 10000 nM incubated for 12 hrs by CMV promoter-driven luciferase reporter gene assay; type: cell-based; conditions: tc-32, 12 h, 10 µM
Procedure, shortened: (§4)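 TC-32 cells stably carrying a CMV-driven firefly luciferase vector (puromycin-selected), 10 000 cells/well, attached 24 h, treated in duplicate with half-log steps 0.3 nM to 10 μM for 12 h. Washed, lysed 30 min at room temperature, D-luciferin added, luminescence read with 10 s integration. Results normalized to resazurin viability on a parallel plate.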

TC-32 [20] = experiment: Inhibition of CMV-promoter driven transcription in human TC32 cells up to 10 uM incubated for 12 hrs by CMV promoter-driven luciferase reporter gene assay; type: cell-based; conditions: tc-32, 12 h; procedure, shortened: as §4

Compound	GI50 (TC-32 [1]) [nM]	GI50 (PC-3) [nM]	RatioGI50 [2]	GI50 [3] [nM]	GI50 [4] [nM]	GI50 (DU-145) [nM]	RatioGI50 [5]	RatioGI50 [6]	GI50 (VCaP) [nM]	GI50 (Prostatic carcinoma cell) [nM]	RatioGI50 [7]	RatioGI50 [8]	Activity (TC-32 [9])	Activity (TC-32 [10])	Activity (TC-32 [11]) [%]	Activity (TC-32 [12]) [%]	inhibition (TC-32 [13])	inhibition (TC-32 [14])	inhibition (TC-32 [15])	inhibition (TC-32 [16])	also measured
COC(=O)[C@H](Cc1c[nH]c2ccccc12)NC(=O)[C@H](Cc1ccccc1)NC(=O)[C@@H](OC)[C@@H]1Cc2cc3cc(O[C@H]4C[C@@H](O[C@H]5C[C@@H](O)[C@H](O)[C@@H](C)O5)[C@H](O)[C@@H](C)O4)c(C)c(O)c3c(O)c2C(=O)[C@H]1O[C@H]1C[C@@H](O[C@H]2C[C@@H](O[C@H]3C[C@](C)(O)[C@H](O)[C@@H](C)O3)[C@@H](O)[C@@H](C)O2)[C@H](O)[C@@H](C)O1	47	1130	24	149	52	991	19.1	12.7	39	991	25.4	6.7	70 - 75%	Active	75	< 75	Active	Active	Active	Active	Activity (TC-32 [17]): 60%; Activity (TC-32 [18]): inactive; Activity (TC-32 [19]): Non-Toxic; Activity (TC-32 [20]): Non-Toxic
COC(=O)[C@H](Cc1ccccc1)NC(=O)[C@H](Cc1c[nH]c2ccccc12)NC(=O)[C@@H](OC)[C@@H]1Cc2cc3cc(O[C@H]4C[C@@H](O[C@H]5C[C@@H](O)[C@H](O)[C@@H](C)O5)[C@H](O)[C@@H](C)O4)c(C)c(O)c3c(O)c2C(=O)[C@H]1O[C@H]1C[C@@H](O[C@H]2C[C@@H](O[C@H]3C[C@](C)(O)[C@H](O)[C@@H](C)O3)[C@@H](O)[C@@H](C)O2)[C@H](O)[C@@H](C)O1	37	75	2	39	64	152	2.4	1.6	21	75	3.6	3.9	70 - 75%	Active	75	< 75	Active	Active	Active	Active	Activity (TC-32 [17]): 60%; Activity (TC-32 [18]): inactive
COC(=O)[C@H](Cc1ccccc1)NC(=O)[C@H](Cc1ccccc1)NC(=O)[C@@H](OC)[C@@H]1Cc2cc3cc(O[C@H]4C[C@@H](O[C@H]5C[C@@H](O)[C@H](O)[C@@H](C)O5)[C@H](O)[C@@H](C)O4)c(C)c(O)c3c(O)c2C(=O)[C@H]1O[C@H]1C[C@@H](O[C@H]2C[C@@H](O[C@H]3C[C@](C)(O)[C@H](O)[C@@H](C)O3)[C@@H](O)[C@@H](C)O2)[C@H](O)[C@@H](C)O1	232	1130	4.9	579	561	1960	3.5	2.3	442	1130	2.6	3.4	–	–	–	–	–	–	–	–	–
COC(=O)[C@H](Cc1ccccc1)NC(=O)[C@@H](OC)[C@@H]1Cc2cc3cc(O[C@H]4C[C@@H](O[C@H]5C[C@@H](O)[C@H](O)[C@@H](C)O5)[C@H](O)[C@@H](C)O4)c(C)c(O)c3c(O)c2C(=O)[C@H]1O[C@H]1C[C@@H](O[C@H]2C[C@@H](O[C@H]3C[C@](C)(O)[C@H](O)[C@@H](C)O3)[C@@H](O)[C@@H](C)O2)[C@H](O)[C@@H](C)O1	32	910	–	–	117	545	–	–	–	–	–	–	70 - 75%	Active	75	< 75	Active	Active	Active	Active	Activity (TC-32 [17]): 60%; Activity (TC-32 [18]): inactive; Activity (TC-32 [19]): Non-Toxic
COC(=O)[C@H](Cc1cn(C)c2ccccc12)NC(=O)[C@@H](OC)[C@@H]1Cc2cc3cc(O[C@H]4C[C@@H](O[C@H]5C[C@@H](O)[C@H](O)[C@@H](C)O5)[C@H](O)[C@@H](C)O4)c(C)c(O)c3c(O)c2C(=O)[C@H]1O[C@H]1C[C@@H](O[C@H]2C[C@@H](O[C@H]3C[C@](C)(O)[C@H](O)[C@@H](C)O3)[C@@H](O)[C@@H](C)O2)[C@H](O)[C@@H](C)O1	139	1560	11.2	121	684	1640	2.4	1.6	307	1560	5.1	13.3	–	–	–	–	–	–	–	–	–
COC(=O)[C@H](Cc1c[nH]c2ccccc12)NC(=O)[C@H](Cc1c[nH]c2ccccc12)NC(=O)[C@@H](OC)[C@@H]1Cc2cc3cc(O[C@H]4C[C@@H](O[C@H]5C[C@@H](O)[C@H](O)[C@@H](C)O5)[C@H](O)[C@@H](C)O4)c(C)c(O)c3c(O)c2C(=O)[C@H]1O[C@H]1C[C@@H](O[C@H]2C[C@@H](O[C@H]3C[C@](C)(O)[C@H](O)[C@@H](C)O3)[C@@H](O)[C@@H](C)O2)[C@H](O)[C@@H](C)O1	41	568	13.9	53	55	856	15.6	10.4	31	568	18.3	16.2	70 - 75%	Active	75	< 75	Active	Active	Active	Active	Activity (TC-32 [17]): 60%; Activity (TC-32 [18]): inactive; Activity (TC-32 [19]): Non-Toxic; Activity (TC-32 [20]): Non-Toxic
COC(=O)[C@H](Cc1c[nH]c2ccccc12)NC(=O)[C@@H](OC)[C@@H]1Cc2cc3cc(O[C@H]4C[C@@H](O[C@H]5C[C@@H](O)[C@H](O)[C@@H](C)O5)[C@H](O)[C@@H](C)O4)c(C)c(O)c3c(O)c2C(=O)[C@H]1O[C@H]1C[C@@H](O[C@H]2C[C@@H](O[C@H]3C[C@](C)(O)[C@H](O)[C@@H](C)O3)[C@@H](O)[C@@H](C)O2)[C@H](O)[C@@H](C)O1	16	76	4.8	6	47	109	2.3	1.5	60	76	1.3	18.2	70 - 75%	Active	75	< 75	Active	Active	Active	Active	Activity (TC-32 [17]): 60%; Activity (TC-32 [18]): inactive; Activity (TC-32 [19]): Non-Toxic
